Laboratory results taken from publication PMC5574666 (International Journal of Nanomedicine, 2017).
Where “and” joins values, the source holds several entries; their conditions need not be identical. Equal entries are not always repeated.

Columns and labels:
[1] = In vivo pharmacokinetic study; conditions: male Sprague-Dawley rats, 5 mg·kg^−1 DOX i.v., n=6
[2] = Maximum tolerated dose; type: in vivo; conditions: BALB/c mice; for Animal death: 2 weeks
In short: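 Female BALB/c mice were randomized into three formulation groups. […] Body weight and survival were monitored daily for 2 weeks. MTD was taken as the highest dose causing neither death from systemic toxicity nor >15% body weight loss over the study.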

[3] = system: MCF-7 cells; experiment: Cellular uptake; type: cell-based, Human; conditions: 6 and 24 h
[4] = system: MCF-7 cells; experiment: Cytotoxicity MTT assay; type: cell-based, Human; conditions: 0.1-10 μg·mL^−1, 48 hours
[5] = In vivo toxicity study; design: species or system BALB/c nude mice
In short: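 Male BALB/c nude mice bearing MCF-7/ADR xenografts were randomized into five groups when tumors reached ~100 mm3. Groups received i.v. saline, carrier or test formulations. Body weight was tracked during the efficacy study. At its end, heart, liver, spleen, lung and kidney were excised, stained with H&E and examined microscopically at 200×.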

[6] = Biodistribution of DOX in tumor-bearing mice; type: in vivo; conditions: BALB/c nude mice bearing MCF-7/ADR tumors, 5 mg·kg^−1 DOX i.v., 1, 6, 12, 24 hours
[7] = system: MCF-7/ADR cells; experiment: Cellular uptake; type: cell-based, Human; conditions: MCF-7/ADR cells compared with MCF-7 cells
In short: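 MCF-7 and MCF-7/ADR cells were grown in DMEM with 10% FBS and 1% penicillin-streptomycin at 37°C and 5% CO2. They were seeded at 5×10^4 per well in 24-well plates and grown 24 h.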

Question: With `COc1cccc2c1C(=O)c1c(O)c3c(c(O)c1C2=O)C[C@@](O)(C(=O)CO)C[C@@H]3O[C@H]1C[C@H](N)[C@H](O)[C@H](C)O1` [DOX, doxorubicin] as the molecule, how does the “AUC0–∞” value [1] read?
Answer: 36.318 ± 6.517 µg/mL/h

Question: What about the CL [1] of the same molecule?
Answer: 2.37 ± 0.467 mL/min/kg

Question: And the Cmax [1]?
Answer: 10275 ± 1219 ng/mL

Question: And the “MRT0–∞” value [1]?
Answer: 3.429 ± 0.658 h

Question: What about the Vd [1] of the same molecule?
Answer: 0.300 ± 0.073 L/kg

Question: And the Weight loss ([2]; single i.v. dose 5 mg/kg DOX)?
Answer: 2.0%

Question: And the Animal death ([2]; single i.v. dose 5 mg/kg DOX)?
Answer: 0/3

Question: What about the Weight loss ([2]; single i.v. dose 10 mg/kg DOX) of the same molecule?
Answer: 7.4%

Question: And the Animal death ([2]; single i.v. dose 10 mg/kg DOX)?
Answer: 0/3

Question: What about the Animal death ([2]; single i.v. dose 15 mg/kg DOX, 15 mg/kg) of the same molecule?
Answer: 2 out of 3 and 2/3

Question: What about the internalization into cells [3] of the same molecule?
Answer: internalized into MCF-7 cells in a time-dependent manner

Question: And the cell viability [4]?
Answer: effectively reduced the viability of MCF-7 cells in a dose-dependent manner

Question: And the bodyweight reduction ([5]; BALB/c nude mice bearing MCF-7/ADR tumors, 5 mg DOX/kg)?
Answer: 30%

Question: And the “H&E histology of main organs (heart, liver, spleen, lung, kidney)” value ([5]; end of the antitumor inhibition test)?
Answer: caused cardiotoxicity

Question: And the “DOX content in tumor” value [6]?
Answer: negligible after 6 hours

Question: What about the internalization into cells [7] of the same molecule?
Answer: substantially reduced
